The source made the active and inactive calls. The calls are words filed in the database; no cut-off is given here.
Experiments:
Rattus norvegicus [1] = test: Hypoglycemic activity in 18 to 24 hrs-fasted rat assessed as reduction in blood glucose at 5 mg/kg, ip measured after 1 hr relative to saline-treated control; format: functional; design: scale not given: the % may be the effect or the level left; conditions: route intraperitoneal
Outline: (§1)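 Unanesthetized male Charles River rats (200–250 g), fasted 18–24 h, in groups of five or six. Single ip dose. Tail-vein blood drawn before dosing and 1 h after. Glucose measured by ferricyanide reduction micromethod on an autoanalyzer. Value is the percent fall in blood glucose at 1 h versus a saline-treated control group. Significance levels are p < 0.05, 0.01 and 0.001.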

Rattus norvegicus [2] = test: Hypoglycemic activity in 18 to 24 hrs-fasted rat assessed as reduction in blood glucose at 1 mg/kg, ip measured after 1 hr relative to saline-treated control; format: functional; design: scale not given: the % may be the effect or the level left; conditions: route intraperitoneal; outline: as §1
Rattus norvegicus [3] = test: Hypoglycemic activity in 18 to 24 hrs-fasted rat assessed as reduction in blood glucose at 0.5 mg/kg, ip measured after 1 hr relative to saline-treated control; format: functional, organism-based; design: dose 0.5 mg/kg; outline: as §1
Rattus norvegicus [4] = test: Hypoglycemic activity in 18 to 24 hrs-fasted rat assessed as reduction in blood glucose at 15 mg/kg, ip measured after 1 hr relative to saline-treated control; format: functional; design: scale not given: the % may be the effect or the level left; conditions: route intraperitoneal; outline: as §1
Rattus norvegicus [5] = test: Hypoglycemic activity in 18 to 24 hrs-fasted rat assessed as reduction in blood glucose at 100 mg/kg, ip measured after 1 hr relative to saline-treated control; format: functional; design: scale not given: the % may be the effect or the level left; conditions: route intraperitoneal; outline: as §1
Homo sapiens = species: Homo sapiens; test: Toxicity in maturity-onset diabetic patient; format: organism-based; conditions: in vivo
Rattus norvegicus [6] = test: Hypoglycemic activity in 18 to 24 hrs-fasted rat assessed as reduction in blood glucose at 50 mg/kg, ip measured after 1 hr relative to saline-treated control; format: functional; design: scale not given: the % may be the effect or the level left; conditions: route intraperitoneal; outline: as §1
Rattus norvegicus [7] = test: Hypoglycemic activity in 18 to 24 hrs-fasted rat assessed as reduction in blood glucose at 25 mg/kg, ip measured after 1 hr relative to saline-treated control; format: functional; design: scale not given: the % may be the effect or the level left; conditions: route intraperitoneal; outline: as §1

Row | SMILES | Activity (Rattus norvegicus [1]) [%] | Activity (Rattus norvegicus [2]) [%] | Activity (Rattus norvegicus [3]) | Activity (Rattus norvegicus [4]) [%] | Activity (Rattus norvegicus [5]) [%] | Activity (Homo sapiens) | Activity (Rattus norvegicus [6]) [%] | Activity (Rattus norvegicus [7]) [%]
1 | O.O=C(NC[C@@H]1C[C@@H]2C=C[C@@H]1C2)NS(=O)(=O)N1CCC(CCNC(=O)c2cc(Cl)cc3cccnc23)CC1 (relative stereo) | 35 | 16 | inactive | – | – | – | – | –
2 | O=C(NC1CCCCC1)NS(=O)(=O)N1CCCCC1 | – | – | – | 19 | 34 | – | – | –
3 | COc1ncccc1C(=O)NCCC1CCN(S(=O)(=O)NC(=O)NC[C@@H]2C[C@@H]3C=C[C@@H]2C3)CC1 (relative stereo) | 32 | 25 | – | – | – | Non-toxic | – | –
4 | CCCNC(=O)NS(=O)(=O)c1ccc(Cl)cc1 [CHLORPROPAMIDE] | 10 | – | – | 18 | – | – | 46 | –
5 | CCCNC(=O)NS(=O)(=O)N1CCC(CCNC(=O)c2cc(Cl)ccc2OC)CC1 | 11 | 24 | – | – | – | – | – | 41
6 | O.O=C(NC1CCCCC1)NS(=O)(=O)N1CCC(CCNC(=O)c2cc(Cl)cc3cccnc23)CC1 | 52 | 17 | inactive | – | – | – | – | –

Reference: ChEMBL document CHEMBL3272242, “Sulfamylurea hypoglycemic agents. 6. High-potency derivatives” (J Med Chem, 1976)
